Data on twelve compounds can be found in ChEMBL document CHEMBL1138836, “4-[5-Fluoro-3-[4-(2-methyl-1H-imidazol-1-yl)benzyloxy]phenyl]-3,4,5,6- tetrahydro-2H-pyran-4-carboxamide, an orally active inhibitor of 5-lipoxygenase with improved pharmacokinetic and toxicology characteristics” (J Med Chem, 2004).

In one series the test system is Mus musculus. Put plainly: In vivo potency was determined after oral administration to mice by the PAF (platelet activating factor) induced thrombosis assay. It is filed as functional. The method, boiled down: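 Male […] mice were dosed orally, then given platelet activating factor to induce thrombosis. ED50 reported in mg/kg.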
In series [1] the target is T1, Polyunsaturated fatty acid 5-lipoxygenase (Homo sapiens, UniProt P09917).
T1 sequence (P09917 whole entry): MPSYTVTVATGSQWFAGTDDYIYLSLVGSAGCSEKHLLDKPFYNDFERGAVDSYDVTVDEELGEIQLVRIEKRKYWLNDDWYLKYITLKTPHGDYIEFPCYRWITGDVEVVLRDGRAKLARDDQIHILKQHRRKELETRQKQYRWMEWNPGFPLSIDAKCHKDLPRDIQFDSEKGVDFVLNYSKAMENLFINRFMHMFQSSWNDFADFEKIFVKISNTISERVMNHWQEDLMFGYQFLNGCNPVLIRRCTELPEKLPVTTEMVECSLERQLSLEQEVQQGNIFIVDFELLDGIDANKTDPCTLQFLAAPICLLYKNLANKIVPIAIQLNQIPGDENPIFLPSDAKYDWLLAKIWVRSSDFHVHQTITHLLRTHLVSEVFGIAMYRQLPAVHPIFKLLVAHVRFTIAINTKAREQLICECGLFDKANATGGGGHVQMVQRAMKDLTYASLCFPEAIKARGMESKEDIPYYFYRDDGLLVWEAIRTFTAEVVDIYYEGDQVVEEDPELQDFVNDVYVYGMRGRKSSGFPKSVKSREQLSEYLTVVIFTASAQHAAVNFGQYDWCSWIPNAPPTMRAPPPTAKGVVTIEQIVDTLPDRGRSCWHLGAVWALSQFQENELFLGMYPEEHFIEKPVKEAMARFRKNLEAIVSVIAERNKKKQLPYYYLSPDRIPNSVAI
Briefly: Inhibition of 5-Lipoxygenase (5-LO) of human whole blood (HWB). The series is classed as tissue-based.

The nature of series [2]: Bioavailability of compound at 3 mg/kg in monkey […]. The settings on record: cercopithecidae, in vivo, iv. The series is classed as ADME, organism-based. The method in brief:
(§1)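 Oral bioavailability derived from oral and intravenous pharmacokinetic data. Doses: monkey 5 mg/kg oral vs 3 mg/kg iv; rat and guinea pig 10 mg/kg oral vs 3 mg/kg iv.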

Series [3] in a line: Bioavailability of compound at 3 mg/kg in guinea pig […]. The settings on record: in vivo, iv. The series is classed as ADME, organism-based, Cavia porcellus. The method in brief:
as §1

The nature of series [4]: Maximum concentration of compound found in plasma at 5 mg/kg after oral administration. It is filed as ADME, organism-based. Set-up: dose 5 mg/kg, route oral. The conditions noted are these: cercopithecidae. The method in brief: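 Male cynomolgus monkeys, three animals, single 5 mg/kg oral dose with plasma concentration followed over time. Values are mean ± SEM (n = 3), Cmax in μg/mL.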

Series [5] is described as follows: Oral bioavailability of compound at 5 mg/kg in monkey. It is filed as ADME, organism-based. The settings on record: cercopithecidae, in vivo. The method, boiled down: as §1
A short description of series [6]: Bioavailability of compound at 10 mg/kg in guinea pig after oral administration. The settings on record: in vivo.
A short description of series [7]: Bioavailability of compound at 3 mg/kg in rat […]. The series is classed as ADME, organism-based. The conditions noted are these: in vivo, iv. The method in brief: as §1
The nature of series [8]: Bioavailability of compound at 10 mg/kg in rat after oral administration. The series is classed as ADME, organism-based. The settings on record: in vivo. The method in brief:
as §1

A word on the ED50: it is the dose at which the effect has come halfway, by size or by number of responders. The term IC50 denotes the midpoint of a concentration-inhibition curve. Compound `COC1(c2cc(F)cc(OCc3ccc(-n4ccnc4C)cc3)c2)CCOCC1` displayed a median effective dose (ED50) in the series on Mus musculus of 2 mg/kg. Further, in series [1], half-maximal inhibition (IC50) was put at 60 nM.

The compound `Cc1nccn1-c1ccc(COc2cc(F)cc(C3(C(=O)O)CCOCC3)c2)cc1` had an IC50 in series [1] of over 1000 nM.

As for `Cc1nccn1-c1ccc(COc2cc(F)cc(C3(O)CCOCC3)c2)cc1`, in series [1], the IC50 is over 1000 nM.

The compound `CCOC1(c2cc(F)cc(OCc3ccc(-n4ccnc4C)cc3)c2)CCOCC1` displayed an ED50 in the series with Mus musculus of 5 mg/kg. This compound returned an IC50 in [1] of 80 nM.

For the compound `CC(=O)C1(c2cc(F)cc(OCc3ccc(-n4ccnc4C)cc3)c2)CCOCC1`, it took a dose of 12 mg/kg to reach the 50% effect level in the series with Mus musculus (ED50). The compound further came in with a concentration for half-maximal inhibition (IC50) in series [1] of 130 nM.

In turn, `Cc1nccn1-c1ccc(COc2cc(F)cc(C3(S(C)(=O)=O)CCOCC3)c2)cc1` returned an IC50 in [1] of over 1000 nM.

`CNC(=O)C1(c2cc(F)cc(OCc3ccc(-n4ccnc4C)cc3)c2)CCOCC1` came in with an ED50 in the series with Mus musculus of 13 mg/kg. Besides, half-maximal inhibition in series [1] (IC50) required 280 nM.

`CCOC(=O)C1(c2cc(F)cc(OCc3ccc(-n4ccnc4C)cc3)c2)CCOCC1` returned an ED50 in the series with Mus musculus of 16 mg/kg. For the same compound, the IC50 in series [1] was 200 nM.

On to `Cc1nccn1-c1ccc(COc2cc(F)cc(C3(C(=O)N(C)C)CCOCC3)c2)cc1`, for which the ED50 in the series with Mus musculus was over 20 mg/kg. Also, 810 nM corresponded to half-maximal inhibition in series [1] (IC50).

What is called Cmax is the maximum level reached in the sampled fluid or tissue. Consider `Cc1nccn1-c1ccc(COc2cc(F)cc(C3(C(N)=O)CCOCC3)c2)cc1`, for which the bioavailability in series [2] came out at 88%; in series [3] it was 108%; in series [5], 88%; in [6], 108%; in series [7], 102%; in series [8] it was 102%. Also, the Cmax in [4] is 1570 ng/mL. In addition, the IC50 in [1] worked out at 340 nM.

On to `Cc1nccn1-c1ccc(COc2cc(F)cc(C3([S+](C)[O-])CCOCC3)c2)cc1` (stereo unspecified), for which the IC50 in series [1] was over 1000 nM.

In the case of `CSC1(c2cc(F)cc(OCc3ccc(-n4ccnc4C)cc3)c2)CCOCC1`, in the series with Mus musculus, the ED50 came out at 5 mg/kg. This compound also had an IC50 in [1] of 72 nM.
